ChEMBL document CHEMBL4765271, “Design, synthesis and biological evaluation of 2,3-dihydro-5,6-dimethoxy-1H-inden-1-one and piperazinium salt hybrid derivatives as hAChE and hBuChE enzyme inhibitors” (Eur J Med Chem, 2020)
Activity calls are given as the source filed them. The calls are words filed in the database; no cut-off is given here.

Legend:
Acetylcholinesterase [1] = biological target: T1, Acetylcholinesterase (Homo sapiens, UniProt P22303); experiment: Inhibition of human erythrocyte AChE using acetylthiocholine as substrate measured after 5 mins by Ellman's method
Homo sapiens = species on record: Homo sapiens; experiment: Selectivity ratio of IC50 for human erythrocyte AChE to IC50 for human plasma BuChE
Summary of the method: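 Ellman assay used cholinesterases from human blood. Inhibitor at five concentrations was pre-incubated 5 min at 37 °C in phosphate buffer pH 8 with DTNB (3.5 mM stock) and acetylthiocholine iodide substrate (7 mM stock). The reaction was started with enzyme and read as absorbance increase at 412 nm. Each run was done twice. The ratio is derived from the AChE and BuChE IC50 values.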

Cholinesterase [2] = biological target: T2, Cholinesterase (Homo sapiens, UniProt P06276); experiment: Inhibition of human plasma BuChE using butyrylthiocholine as substrate measured after 5 mins by Ellman's method
Acetylcholinesterase [3] = biological target: T1, Acetylcholinesterase
Cholinesterase [4] = biological target: T2, Cholinesterase; experiment: Non competitive inhibition of human plasma BuChE using varying levels of butyrylthiocholine iodide as substrate by Lineweaver-Burk plot analysis
HFF = experiment: Cytotoxicity against HFF cells assessed as reduction in cell viability incubated for 48 hrs by MTT assay; format: ADME, cell-based; settings: Homo sapiens
Acetylcholinesterase [5] = biological target: T1, Acetylcholinesterase; experiment: Non competitive inhibition of human erythrocyte AChE using varying levels of acetylthiocholine iodide as substrate by Lineweaver-Burk plot analysis
SH-SY5Y = experiment: Cytotoxicity against human SH-SY5Y cells measured after 48 hrs by MTT assay; format: ADME, cell-based
MCF7 = experiment: Cytotoxicity against human MCF7 cells after 48 hrs by MTT assay; format: ADME, cell-based; settings: MCF7, 48 h
Cholinesterase [6] = biological target: T2, Cholinesterase; experiment: Inhibition of human plasma BuChE at 100 uM using butyrylthiocholine as substrate measured after 5 mins by Ellman's method relative to control
Summary of the method: (§1)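 Ellman spectrophotometric assay using cholinesterases from human blood. The 1 ml medium held pH 8 phosphate buffer, DTNB (3.5 mM stock), thiocholine substrate (7 mM stock) and inhibitor. It was preincubated 5 min at 37 °C, then started by adding enzyme. Absorbance increase was read at 412 nm over 5 min intervals against control cuvettes. Each experiment was run twice.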

Acetylcholinesterase [7] = biological target: T1, Acetylcholinesterase; experiment: Inhibition of human erythrocyte AChE at 100 uM using acetylthiocholine as substrate measured after 5 mins by Ellman's method relative to control; summary of the method: as §1
PC-12 [8] = experiment: Cytoprotective activity against amyloid beta (1 to 42)-induced toxicity in rat PC-12 cells assessed as decrease in MDA level measured after 8 hrs by TBARS assay; format: functional, cell-based
Summary of the method: (§2)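 Cells seeded in six-well plates, exposed to 5 μM Aβ(1-42) with or without compound (1 or 10 μM) for 8 h. They were collected and sonicated on ice, then lysed with SDS. TBA reagent added and heated at 95 °C for 45-60 min. MDA read by TBARS absorbance at 535 nm.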

PC-12 [9] = experiment: Antioxidant activity in amyloid beta (1 to 42)-induced oxidative stress in rat PC-12 cells assessed as reduction in ROS formation by measuring DCF fluorescence intensity at 10 uM measured after 24 hrs by DCFH-DA staining based fluorescence spectrophotometric assay (reference value: 51 +/- 11); format: functional
PC-12 [10] = experiment: Cytoprotective activity against amyloid beta (1 to 42)-induced toxicity in rat PC-12 cells assessed as decrease in LDH level by spectrophotometric assay; format: functional, cell-based
Summary of the method: (§3)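 PC12 cells exposed to 5 μM Aβ(1-42) in serum-free DMEM 24 h at 37 °C, then compound (1 or 10 μM) added for 24 h. LDH in culture medium measured as rate of NADH oxidation (pyruvate→lactate), read as absorbance decrease at 340 nm. Expressed as leakage into medium relative to total LDH.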

PC-12 [11] = experiment: Antioxidant activity in amyloid beta (1 to 42)-induced oxidative stress in rat PC-12 cells assessed as reduction in ROS formation by measuring DCF fluorescence intensity at 1 uM measured after 24 hrs by DCFH-DA staining based fluorescence spectrophotometric assay (reference value: 51 +/- 11); format: functional
PC-12 [12] = experiment: Protection against amyloid beta (1 to 42)-induced toxicity in rat PC-12 cells assessed as increase in cell viability measured after 24 hrs by transmission electron microscopy; format: functional, cell-based
Summary of the method: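 PC12 cells incubated with 5 μM Aβ(1-42), with or without compound at 1 or 10 μM, at 37 °C for 24 h. Cell morphology and viability were compared by transmission electron microscopy.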

PC-12 [13] = experiment: Antioxidant activity in amyloid beta (1 to 42)-induced oxidative stress in rat PC-12 cells assessed as reduction in ROS formation by measuring apoptotic index at 1 uM measured after 24 hrs by DAPI staining based TUNEL assay (reference value: 60 +/- 10); format: functional
Acetylcholinesterase [14] = biological target: T1, Acetylcholinesterase; experiment: Mixed type inhibition of human erythrocyte AChE using varying levels of acetylthiocholine iodide as substrate by Lineweaver-Burk plot analysis
PC-12 [15] = experiment: Antioxidant activity in amyloid beta (1 to 42)-induced oxidative stress in rat PC-12 cells assessed as reduction in ROS formation by measuring apoptotic index at 10 uM measured after 24 hrs by DAPI staining based TUNEL assay (reference value: 60 +/- 10); format: functional
PC-12 [16] = experiment: Antiinflammatory activity in amyloid beta (1 to 42)-induced cytokine production in rat PC-12 cells assessed as decrease in TNFalpha mRNA level by SYBR green dye based RT-PCR analysis; format: functional, cell-based
Summary of the method: (§4)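 PC12 cells (7-day cultures, DMEM with 7% FBS, 7% horse serum) exposed to 5 μM Aβ(1-42) in serum-free DMEM for 24 h at 37 °C, 5% CO2, then compound at 1 or 10 μM for 24 h. Total RNA isolated, reverse transcribed, and IL-1β and TNF-α mRNA quantified by SYBR Green real-time PCR; 2^-ΔΔCT method relative to β-actin.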

PC-12 [17] = experiment: Cytoprotective activity against amyloid beta (1 to 42)-induced toxicity in rat PC-12 cells assessed as decrease in MDA level at 1 to 10 uM measured after 8 hrs by TBARS assay relative to control; format: functional; design: scale not given: the % may be the effect or the level left; settings: dose 1-10 µM; summary of the method: as §2
PC-12 [18] = experiment: Cytoprotective activity against amyloid beta (1 to 42)-induced toxicity in rat PC-12 cells assessed as decrease in LDH level at 1 uM by spectrophotometric assay relative to control; format: functional; design: scale not given: the % may be the effect or the level left; summary of the method: as §3
PC-12 [19] = experiment: Antiinflammatory activity in amyloid beta (1 to 42)-induced cytokine production in rat PC-12 cells assessed as decrease in IL-1beta mRNA level by SYBR green dye based RT-PCR analysis; format: functional, cell-based; summary of the method: as §4
PC-12 [20] = experiment: Antioxidant activity in amyloid beta (1 to 42)-induced oxidative stress in rat PC-12 cells assessed as reduction in ROS formation measured after 24 hrs by DCFH-DA staining based fluorescence spectrophotometric assay; format: functional, cell-based
Summary of the method: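 Intracellular ROS: PC12 cells given 5 μM Aβ(1-42) with or without compound (1 or 10 μM), then loaded with 10 μM DCFH-DA for 5 min at room temperature. DCF fluorescence read at ex 485/em 530 nm, with DAPI counterstain (ex 358/em 461) for microscopy.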

PC-12 [21] = experiment: Antioxidant activity in amyloid beta (1 to 42)-induced oxidative stress in rat PC-12 cells assessed as increase in TAC level at 1 to 10 uM in presence of ABTS by spectrophotometric assay; format: functional, cell-based; settings: dose 1-10 µM
Summary of the method: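 Total antioxidant capacity measured with the ABTS/myoglobin method: 10 mM PBS pH 7.2, myoglobin, ABTS (300 μM final) and diluted sample or Trolox held 3 min at 25 °C. The reaction was started and absorbance read at 450 nm for 5 min at 25 °C. Cells were treated with 5 μM Aβ(1-42) with or without compound.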

PC-12 [22] = experiment: Cytoprotective activity against amyloid beta (1 to 42)-induced toxicity in rat PC-12 cells assessed as decrease in LDH level at 10 uM by spectrophotometric assay relative to control; format: functional; design: scale not given: the % may be the effect or the level left; summary of the method: as §3
PC-12 [23] = experiment: Antioxidant activity in amyloid beta (1 to 42)-induced oxidative stress in rat PC-12 cells assessed as reduction in ROS formation measured after 24 hrs by DAPI staining based TUNEL assay; format: functional, cell-based
Summary of the method: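 Aβ(1-42) (5 μM) treated PC12 cells, with compound at 1 or 10 μM, fixed in 4% paraformaldehyde (1 h), blocked with […], then permeabilized with 0.1% Triton X-100/0.1% sodium citrate on ice. TUNEL reaction 60 min at 37 °C, DAPI nuclear counterstain, imaged by fluorescence/confocal microscopy.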

T2 sequence (P06276 whole entry): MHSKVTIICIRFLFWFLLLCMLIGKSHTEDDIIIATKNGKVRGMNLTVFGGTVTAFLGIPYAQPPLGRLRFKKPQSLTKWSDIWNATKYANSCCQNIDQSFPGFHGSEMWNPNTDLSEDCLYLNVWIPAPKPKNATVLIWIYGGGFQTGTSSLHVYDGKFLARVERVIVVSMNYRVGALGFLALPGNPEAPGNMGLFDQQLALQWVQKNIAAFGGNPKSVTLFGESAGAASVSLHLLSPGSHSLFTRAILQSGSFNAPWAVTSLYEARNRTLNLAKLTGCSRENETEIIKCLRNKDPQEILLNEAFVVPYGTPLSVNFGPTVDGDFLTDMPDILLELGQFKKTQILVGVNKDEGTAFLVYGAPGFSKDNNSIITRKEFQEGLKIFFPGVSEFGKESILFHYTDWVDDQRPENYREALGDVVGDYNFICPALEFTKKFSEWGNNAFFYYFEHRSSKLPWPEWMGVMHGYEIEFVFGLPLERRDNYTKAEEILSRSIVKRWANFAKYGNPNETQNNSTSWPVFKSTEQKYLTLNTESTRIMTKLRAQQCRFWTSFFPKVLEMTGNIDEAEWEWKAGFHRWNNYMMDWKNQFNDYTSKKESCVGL
T1 sequence (P22303 whole entry): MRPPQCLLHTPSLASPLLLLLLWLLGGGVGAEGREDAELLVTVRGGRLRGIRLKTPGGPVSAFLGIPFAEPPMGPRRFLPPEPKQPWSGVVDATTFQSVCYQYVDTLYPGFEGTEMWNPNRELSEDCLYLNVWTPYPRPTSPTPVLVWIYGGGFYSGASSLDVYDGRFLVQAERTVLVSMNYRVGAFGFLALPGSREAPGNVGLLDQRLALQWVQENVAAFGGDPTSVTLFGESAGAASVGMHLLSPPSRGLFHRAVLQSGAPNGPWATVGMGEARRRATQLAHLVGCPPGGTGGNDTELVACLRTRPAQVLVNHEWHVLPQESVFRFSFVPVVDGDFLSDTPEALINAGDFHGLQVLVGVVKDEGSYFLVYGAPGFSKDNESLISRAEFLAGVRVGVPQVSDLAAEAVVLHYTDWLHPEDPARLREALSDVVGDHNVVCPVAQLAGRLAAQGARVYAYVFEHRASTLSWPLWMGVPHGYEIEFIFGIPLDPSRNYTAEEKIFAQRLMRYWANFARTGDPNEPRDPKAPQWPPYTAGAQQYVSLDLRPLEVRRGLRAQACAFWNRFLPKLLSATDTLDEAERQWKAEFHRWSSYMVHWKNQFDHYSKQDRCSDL

CCCCC[N+]1(C)CCN(c2ccc(/C=C3\Cc4cc(OC)c(OC)cc4C3=O)cc2)CC1
IC50 (Acetylcholinesterase [1]): 540 nM
Ratio IC50 (Homo sapiens): 0.17
IC50 (Cholinesterase [2]): 3.24 µM

COc1cc2c(cc1OC)C(=O)/C(=C/c1ccc(N3CC[N+](C)(Cc4ccccc4)CC3)cc1)C2
IC50 (Acetylcholinesterase [1]): 370 nM
Kinact (Acetylcholinesterase [3]): 0.5 µM
Ki (Cholinesterase [4]): 400 nM
Ratio IC50 (Homo sapiens): 0.86
IC50 (HFF): 2400 nM
IC50 (Cholinesterase [2]): 0.43 µM
Ki (Acetylcholinesterase [5]): 500 nM
IC50 (SH-SY5Y): 1280 nM
IC50 (MCF7): 1200 nM

COc1cc2c(cc1OC)C(=O)/C(=C/c1ccc(OCCBr)cc1)C2
inhibition (Cholinesterase [6]): 5.16%
inhibition (Acetylcholinesterase [7]): 6.16%

COc1cc2c(cc1OC)C(=O)/C(=C/c1ccc(OCCCCBr)cc1)C2
inhibition (Cholinesterase [6]): 0%
inhibition (Acetylcholinesterase [7]): 27.8%

C=CC[N+]1(C)CCN(c2ccc(/C=C3\Cc4cc(OC)c(OC)cc4C3=O)cc2)CC1
IC50 (Acetylcholinesterase [1]): 430 nM
Ratio IC50 (Homo sapiens): 0.02
IC50 (Cholinesterase [2]): 25.2 µM

COc1cc2c(cc1OC)C(=O)/C(=C/c1ccc(N3CC[N+](C)(Cc4cccc(Cl)c4)CC3)cc1)C2.[Br-]
Activity (PC-12 [8]): Dose-dependent effect
Flu intensity (PC-12 [9]): 38
Activity (PC-12 [10]): Dose-dependent effect
Flu intensity (PC-12 [11]): 51
Activity (PC-12 [12]): Dose-dependent effect
IC50 (Acetylcholinesterase [1]): 320 nM
Activity_index (PC-12 [13]): 50
Ki (Cholinesterase [4]): 500 nM
Ratio IC50 (Homo sapiens): 0.74
IC50 (HFF): 1980 nM
IC50 (Cholinesterase [2]): 0.43 µM
Ki (Acetylcholinesterase [14]): 1000 nM
Kinact (Acetylcholinesterase [14]): 0.5 µM
Activity_index (PC-12 [15]): 35
Activity (PC-12 [16]): Dose-dependent effect
Activity (PC-12 [17]): 40.4%
Activity (PC-12 [18]): 16.6%
Activity (PC-12 [19]): Dose-dependent effect
Activity (PC-12 [20]): Dose-dependent effect
Activity (PC-12 [21]): Active
IC50 (SH-SY5Y): 1230 nM
IC50 (MCF7): 1520 nM
Activity (PC-12 [22]): 27.5%
Activity (PC-12 [23]): Dose-dependent effect

COc1cc2c(cc1OC)C(=O)/C(=C/c1ccc(N3CC[N+](C)(CCO)CC3)cc1)C2
IC50 (Acetylcholinesterase [1]): 1100 nM
Ratio IC50 (Homo sapiens): 0.17
IC50 (Cholinesterase [2]): 6.48 µM

COc1cc2c(cc1OC)C(=O)/C(=C/c1ccc(N3CC[N+](C)(Cc4cccc(Br)c4)CC3)cc1)C2
IC50 (Acetylcholinesterase [1]): 1990 nM
Ratio IC50 (Homo sapiens): 3.06
IC50 (Cholinesterase [2]): 0.65 µM

COc1cc2c(cc1OC)C(=O)/C(=C/c1ccc(N3CCN(C)CC3)cc1)C2
inhibition (Cholinesterase [6]): 23.9%
IC50 (Acetylcholinesterase [1]): 320 nM

COc1cc2c(cc1OC)C(=O)/C(=C/c1ccc(N3CC[N+](C)(Cc4ccc(Br)cc4)CC3)cc1)C2
IC50 (Acetylcholinesterase [1]): 2550 nM
Ratio IC50 (Homo sapiens): 0.55
IC50 (Cholinesterase [2]): 4.6 µM

CCCC[N+]1(C)CCN(c2ccc(/C=C3\Cc4cc(OC)c(OC)cc4C3=O)cc2)CC1
IC50 (Acetylcholinesterase [1]): 540 nM
Ratio IC50 (Homo sapiens): 0.02
IC50 (Cholinesterase [2]): 21.6 µM

COc1cc2c(cc1OC)C(=O)/C(=C/c1ccc(N3CC[N+](C)(Cc4ccccn4)CC3)cc1)C2
IC50 (Acetylcholinesterase [1]): 380 nM
Ratio IC50 (Homo sapiens): 0.12
IC50 (Cholinesterase [2]): 3.24 µM

CCC[N+]1(C)CCN(c2ccc(/C=C3\Cc4cc(OC)c(OC)cc4C3=O)cc2)CC1
IC50 (Acetylcholinesterase [1]): 2150 nM
Ratio IC50 (Homo sapiens): 0.11
IC50 (Cholinesterase [2]): 20.2 µM

COc1cc2c(cc1OC)C(=O)/C(=C/c1ccc(N3CC[N+](C)(Cc4ccccc4Cl)CC3)cc1)C2
IC50 (Acetylcholinesterase [1]): 480 nM
Ratio IC50 (Homo sapiens): 0.22
IC50 (Cholinesterase [2]): 2.16 µM

CCCCCC[N+]1(C)CCN(c2ccc(/C=C3\Cc4cc(OC)c(OC)cc4C3=O)cc2)CC1
IC50 (Acetylcholinesterase [1]): 4250 nM
Ratio IC50 (Homo sapiens): 1.18
IC50 (Cholinesterase [2]): 3.6 µM

COc1cc2c(cc1OC)C(=O)/C(=C/c1ccc(N3CC[N+](C)(Cc4ccccc4Br)CC3)cc1)C2
IC50 (Acetylcholinesterase [1]): 540 nM
Ratio IC50 (Homo sapiens): 0.38
IC50 (Cholinesterase [2]): 1.4 µM
